According to ChEMBL document CHEMBL1135628, “Potent and long-acting corticotropin releasing factor (CRF) receptor 2 selective peptide competitive antagonists” (J Med Chem, 2002):

How the values were obtained:
[1] = molecular target: T1, Corticotropin-releasing factor receptor 1 (Homo sapiens, UniProt P34998); experiment: Inhibition of recombinant corticotropin releasing factor receptor 1 assayed using nonselective [125I]-labeled agonist [Tyr0,Glu1,Nle17]-sauvagine
T1 sequence (P34998 whole entry): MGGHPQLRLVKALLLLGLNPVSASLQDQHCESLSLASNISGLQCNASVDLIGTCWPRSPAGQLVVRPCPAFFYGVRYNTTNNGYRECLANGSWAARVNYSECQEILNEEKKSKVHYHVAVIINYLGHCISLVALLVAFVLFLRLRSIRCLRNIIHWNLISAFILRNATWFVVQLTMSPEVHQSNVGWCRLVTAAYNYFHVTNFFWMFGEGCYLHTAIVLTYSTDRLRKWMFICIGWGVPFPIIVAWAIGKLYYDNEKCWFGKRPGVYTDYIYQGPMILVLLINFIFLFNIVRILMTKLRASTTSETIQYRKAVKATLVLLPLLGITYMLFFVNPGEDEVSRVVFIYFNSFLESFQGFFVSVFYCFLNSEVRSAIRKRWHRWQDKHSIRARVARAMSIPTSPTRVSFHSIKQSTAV
Outline: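 Crude plasma membranes from stable CHO lines expressing hCRF1 or mCRF2β, stored in 10% sucrose at -80 °C. Incubated 90 min at room temperature, then washed and filtered. IC50 taken from one representative assay, repeated at least twice.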

[2] = molecular target: Corticotropin-releasing factor receptor 2 (Mus musculus) (UniProt Q60748); experiment: Inhibition of recombinant mouse corticotropin releasing factor receptor 2 beta (CRF2beta) assayed using nonselective [125I]-labeled agonist [Tyr0,Glu1,Nle17]-sauvagine as radioligand
Chain of Corticotropin-releasing factor receptor 2 (Mus musculus) (Q60748 whole entry, looked up): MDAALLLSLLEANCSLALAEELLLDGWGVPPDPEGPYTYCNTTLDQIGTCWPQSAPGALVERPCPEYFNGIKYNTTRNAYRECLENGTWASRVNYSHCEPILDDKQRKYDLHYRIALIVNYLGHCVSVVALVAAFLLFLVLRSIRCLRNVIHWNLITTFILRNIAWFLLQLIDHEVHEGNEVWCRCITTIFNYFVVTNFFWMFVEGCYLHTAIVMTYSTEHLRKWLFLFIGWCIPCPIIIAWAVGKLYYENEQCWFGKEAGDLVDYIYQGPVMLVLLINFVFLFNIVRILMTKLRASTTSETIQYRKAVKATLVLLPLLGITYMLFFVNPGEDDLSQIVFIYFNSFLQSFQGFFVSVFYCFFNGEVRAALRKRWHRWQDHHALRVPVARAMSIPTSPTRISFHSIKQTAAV

## CCCC[C@H](NC(=O)[C@H](CCCCN)NC(=O)[C@H](CCCN=C(N)N)NC(=O)[C@H](CC(C)C)NC(=O)[C@](C)(CC(C)C)NC(=O)[C@H](Cc1c[nH]cn1)NC(=O)[C@@H](Cc1ccccc1)NC(=O)[C@H](CO)NC(=O)[C@H](CC(C)C)NC(=O)[C@H](CC(=O)O)NC(C)=O)C(=O)N[C@H](C(=O)N[C@@H](CCC(=O)O)C(=O)N[C@H](C(=O)N[C@@H](CCC(=O)O)C(=O)N[C@@H](CCCCN)C(=O)N[C@@H](CCC(N)=O)C(=O)N[C@@H](CCC(=O)O)C(=O)N[C@@H](CCCCN)C(=O)N[C@@H](CCC(=O)O)C(=O)N[C@@H](CCCCN)C(=O)N[C@@H](CCC(N)=O)C(=O)N[C@@H](CCC(N)=O)C(=O)N[C@H]1CCC(=O)NCCCC[C@@H](C(=O)N[C@@H](CCCN=C(N)N)C(=O)N[C@@H](CC(C)C)C(=O)N[C@@H](CC(C)C)C(=O)N[C@@H](CC(C)C)C(=O)N[C@@H](CC(=O)O)C(=O)N[C@@](C)(CC(C)C)C(=O)N[C@H](C(N)=O)[C@@H](C)CC)NC(=O)[C@H](CC(N)=O)NC(=O)[C@H](C)NC1=O)[C@@H](C)CC)[C@@H](C)CC
[1]
  IC50: > 500 nM
[2]
  IC50: 81 nM
